One series relates to A549 cells. As to the kind of experiment: In-vitro cytotoxicity, crystal violet dye assay. The series is classed as cell-based, human.
The nature of series [1]: Plasma pharmacokinetics after i.v. administration. The series is classed as in vivo, BALB/c mice. The conditions noted are these: DIM-P, 5.0 mg/kg equivalent of DIM-P. In a few lines: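 BALB/c mice, randomized (n = 6 per group) and fasted overnight, received a single i.v. dose (DIM-P equivalent 5.0 mg/kg). Plasma was deproteinized with acetonitrile and spun 15 min at 10,000 g. Analysis was C18 HPLC with acetonitrile:water 90:10 at 1.0 mL/min, UV 242 nm. Parameters were derived non-compartmentally.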

In the series with A549 cells (A549 cells, 72 h), `c1ccc(-c2ccc(C(c3c[nH]c4ccccc34)c3c[nH]c4ccccc34)cc2)cc1` [DIM-P, DIM-C-pPhC6H5] returned a concentration for half-maximal inhibition (IC50) of 6.8 ± 0.7 µM. In series [1], the Cl stood at 0.629 ± 0.173 mL/min/kg, the Cmax turned out to be 216.25 ± 23.59 µg/mL, the K10-HL was 2.98 ± 0.65 hr^−1 and the MRT was 2.79 ± 1.02 h. Further, in series [1], the Vss came out at 0.18598 ± 0.02989 L/kg. In series [1] (non-compartment analysis), the “AUC0–24” value was determined as 124.22 ± 13.65 µg·h/mL.
Take `CC(=O)O[C@@]12CO[C@@H]1C[C@H](O)[C@@]1(C)C(=O)[C@H](O)C3=C(C)[C@@H](OC(=O)[C@H](O)[C@@H](NC(=O)OC(C)(C)C)c4ccccc4)C[C@@](O)([C@@H](OC(=O)c4ccccc4)[C@H]21)C3(C)C` [Doc, Docetaxel, reference compound]: the IC50 with A549 cells (Homo sapiens, A549, 72 h) stood at 0.02 ± 0.01 µM.

The values are drawn from article PMC5725227 (Pharmaceutical research, 2014).
